Laboratory results published in ChEMBL document CHEMBL1126015, “Heteroatom analogues of bemoradan: chemistry and cardiotonic activity of 1,4-benzothiazinylpyridazinones” (J Med Chem, 1992).

Key:
Canis familiaris [1] = assay: Increase in cardiac force in dog at 75 ug/kg intravenous dose; assay type: functional, Canis lupus familiaris
Canis familiaris [2] = assay: 50% increase in cardiac force in dog by intravenous dose; assay type: functional; conditions: Canis lupus familiaris, Heart
Procedure, shortened: (§1)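 Anesthetized dogs; the value is the dose, given iv or intraduodenally, that raises cardiac force by 50%.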

Canis familiaris [3] = species on record: Canis familiaris; assay: 50% increase in cardiac force in dog by id dose; assay type: functional; conditions: Canis lupus familiaris, Heart; procedure, shortened: as §1

Compound: O=C1CCC(c2ccc3c(c2)SCC(=O)N3)=NN1
- Change (Canis familiaris [1]): 62%

Compound: CN1C(=O)CS(=O)(=O)c2cc(C3=NNC(=O)CC3)ccc21
- Change (Canis familiaris [1]): 20%

Compound: CN1C(=O)C[S+]([O-])c2cc(C3=NNC(=O)CC3)ccc21 (stereo unspecified)
- Change (Canis familiaris [1]): -3%

Compound: CN1C(=O)CSc2cc(C3=NNC(=O)CC3)ccc21
- Change (Canis familiaris [1]): 38%

Compound: CC1CC(=O)NN=C1c1ccc2c(c1)OCC(=O)N2 (stereo unspecified) [BEMORADAN]
- ED50 (Canis familiaris [2]): 5.4 µg/kg
- ED50 (Canis familiaris [3]): 10 µg/kg
